In data set [1] the test system is RAW264.7. Briefly: Cytotoxicity against mouse RAW264.7 cells assessed as reduction in cell viability after 24 hrs by MTT assay. The class given is functional, cell-based. The conditions noted are these: RAW264.7, 24 h. The method, boiled down:
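RAW 264.7 mouse macrophage line kept in RPMI 1640 with 10% FBS, L-glutamine and antibiotics. Treated with 1–100 μM for 24 h, then MTT at 37 °C for 4 h. Formazan taken up in DMSO and read at 540 nm. Triplicate, at least three independent experiments. IC50 is the concentration giving 50% loss of viability relative to untreated cells.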

A further data set concerns HeLa. Briefly: Cytotoxicity against human HeLa cells assessed as reduction in cell viability after 24 hrs by MTT assay. The format is functional, cell-based. The method, boiled down:
(§1)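 Cancer cells kept in DMEM with 10% FBS, L-glutamine and antibiotics. Exposed to 1–100 μM for 24 h, then MTT at 37 °C for 4 h. Formazan dissolved in DMSO and read at 540 nm. Triplicate wells, at least three independent experiments. Viability reduction expressed against untreated cultures. IC50 is the concentration giving 50% loss of viability.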

Another data set deals with HepG2. As to the kind of experiment: Cytotoxicity against human HepG2 cells assessed as reduction in cell viability after 24 hrs by MTT assay. The class given is functional, cell-based. As to conditions: HepG2, 24 h. The method, boiled down:
as §1

The subject of another data set is HT-29. As to the kind of experiment: Cytotoxicity against human HT-29 cells assessed as reduction in cell viability after 24 hrs by MTT assay. The format is functional, cell-based. The conditions noted are these: HT-29, 24 h. In short, it runs like this:
as §1

A short description of data set [2]: Toxicity in thioglycolate-induced mouse peritoneal macrophages assessed as reduction in cell viability after 24 hrs by MTT assay. The class given is cell-based. As to conditions: peritoneal macrophage cell. The method, boiled down: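 Primary peritoneal macrophages from thioglycolate-injected mice exposed to a range of concentrations for 24 h. Viability read by MTT at 37 °C for 4 h, formazan dissolved in DMSO, absorbance at 540 nm. Three independent experiments in duplicate, means ± SD.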

A short description of data set [3]: Toxicity in thioglycolate-induced mouse peritoneal macrophages assessed as induction of apoptosis after 24 hrs by flow cytometry. The conditions noted are these: peritoneal macrophage cell. The class given is cell-based. In short, it runs like this: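 Peritoneal macrophages collected from thioglycolate-injected mice and treated across a concentration range for 24 h. Stained with PI and analysed by flow cytometry for apoptotic percentage. Means ± SD of three independent experiments done in duplicate.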

Data set [4] concerns RAW264.7. As to the kind of experiment: Induction of apoptosis in mouse RAW264.7 cells at 1 to 25 uM after 24 hrs by flow cytometry. The class given is functional, cell-based. In short, it runs like this: (§2)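 RAW 264.7 cells exposed to 1–25 μM for 24 h. Stained with 0.005% (w/v) propidium iodide and analysed at once by flow cytometry. Apoptotic and necrotic fractions taken from a forward scatter versus PI fluorescence dot plot. Means ± SD of three independent experiments in triplicate.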

Data set [5] concerns RAW264.7. As to the kind of experiment: Induction of apoptosis in mouse RAW264.7 cells at 1 uM after 24 hrs by flow cytometry. The class given is functional. The method, boiled down:
as §2

Data set [6] has as its system RAW264.7. Briefly: Induction of apoptosis in mouse RAW264.7 cells assessed as caspase 8 activation at 5 uM after 24 hrs by fluorimetry. The class given is functional, cell-based. In short, it runs like this: (§3)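 RAW cells treated with 5 μM for 24 h, with or without 40 μM z-VAD. Caspase activity read fluorimetrically in cytosolic extracts. Substrates: Ac-DEVD-AMC for caspase-3, Ac-IETD-AFC for caspase-8, Ac-LEHD-AFC for caspase-9. Means ± SD of three independent experiments run in triplicate.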

Data set [7] concerns RAW264.7. Briefly: Induction of apoptosis in mouse RAW264.7 cells assessed as caspase 9 activation at 5 uM after 24 hrs by fluorimetry. The format is functional, cell-based. In short, it runs like this:
as §3

In data set [8] the test system is RAW264.7. Briefly: Induction of apoptosis in mouse RAW264.7 cells assessed as caspase 3 activation at 5 uM after 24 hrs by fluorimetry. The class given is functional, cell-based. In short, it runs like this: as §3
Data set [9] deals with RAW264.7. Briefly: Induction of apoptosis in mouse RAW264.7 cells assessed as caspase 8 activation at 5 uM in presence of 40 uM caspase inhibitor z-VAD after 24 hrs by fluorimetric assay. The class given is functional, cell-based. The method, boiled down:
as §3

The test system of data set [10] is RAW264.7. As to the kind of experiment: Induction of apoptosis in mouse RAW264.7 cells assessed as caspase 9 activation at 5 uM in presence of 40 uM caspase inhibitor z-VAD after 24 hrs by fluorimetric assay. The format is functional, cell-based. In short, it runs like this:
as §3

The test system of data set [11] is RAW264.7. As to the kind of experiment: Induction of apoptosis in mouse RAW264.7 cells assessed as caspase 3 activation at 5 uM in presence of 40 uM caspase inhibitor z-VAD after 24 hrs by fluorimetric assay. The format is functional, cell-based. In short, it runs like this: as §3
The test system of data set [12] is RAW264.7. Briefly: Induction of apoptosis in mouse RAW264.7 cells at 5 uM in presence of 40 uM caspase inhibitor z-VAD after 24 hrs by flow cytometry. The format is functional, cell-based. In short, it runs like this:
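RAW 264.7 cells given 5 μM for 24 h, with or without 40 μM z-VAD. Stained with 0.005% (w/v) PI and analysed by flow cytometry. Apoptotic percentage taken from a forward scatter versus PI fluorescence dot plot. Three independent experiments in triplicate, means ± SD.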

In data set [13] the test system is RAW264.7. Briefly: Increase in p53 protein expression in mouse RAW264.7 cells at 5 uM by Western blot. The class given is functional, cell-based. In short, it runs like this:
(§4)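 RAW 264.7 cells incubated with 5 μM and sampled at several time points. Cytosolic extracts run on SDS–PAGE (10–15% gels) and blotted to PVDF. Probed for p53, Bax, Bcl-2, Bcl-xl, XIAP, IAP-1 and IAP-2, then HRP secondary and chemiluminescence. β-actin served as loading control. Protein measured by Bio-Rad assay.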

In data set [14] the test system is RAW264.7. As to the kind of experiment: Increase in Bax protein expression in mouse RAW264.7 cells at 5 uM by Western blot. The class given is functional, cell-based. In short, it runs like this: as §4
Data set [15] relates to RAW264.7. As to the kind of experiment: Decrease in Bcl-2 protein expression in mouse RAW264.7 cells at 5 uM by Western blot. The class given is functional, cell-based. In short, it runs like this:
as §4

Data set [16] deals with RAW264.7. As to the kind of experiment: Decrease in Bcl-xl protein expression in mouse RAW264.7 cells at 5 uM by Western blot. The class given is functional, cell-based. In short, it runs like this: as §4
Data set [17] relates to RAW264.7. As to the kind of experiment: Decrease in IAP protein expression in mouse RAW264.7 cells at 5 uM by Western blot. The class given is functional, cell-based. In short, it runs like this:
as §4

Calls of active or inactive are those of the source. The calls are words filed in the database; no cut-off is given here.

Regarding `C=C1C(=O)[C@@]23CC[C@H]4[C@@](C)(CCC[C@@]4(C)C(=O)OC)[C@@H]2CC[C@@H]1C3`, the IC50 in the data set with RAW264.7 [1] was found to be 1 µM; in the data set with HeLa it was 50 µM; with HepG2, 75 µM; in the data set with HT-29 it was 30 µM. Moreover, the Activity result in data set [2] is on record as “Non-toxic”; in data set [3] it was “Non-toxic”; in the data set with RAW264.7 [5] it was 50%. Besides, the result with RAW264.7 [4], in the data set on RAW264.7 [6], with RAW264.7 [7], with RAW264.7 [8], with RAW264.7 [13] and with RAW264.7 [14] was Active. For the same compound, the outcome in the data set on RAW264.7 [15], with RAW264.7 [16] and in the data set on RAW264.7 [17] was Active. Besides, the outcome in the data set with RAW264.7 [9], in the data set with RAW264.7 [10], in the data set on RAW264.7 [11] and in the data set on RAW264.7 [12] was inactive.
For the compound `C=C1C(=O)[C@@]23CC[C@@H]4[C@](C)(C(=O)OC)CCC[C@@]4(C)C2=CC[C@@H]1C3`, the IC50 was 5 µM in the data set on RAW264.7 [1], 25 µM in the data set with HeLa, over 100 µM in the data set with HepG2 and 25 µM in the data set on HT-29. Besides, the Activity entry in data set [2] and in data set [3] was “Non-toxic” throughout. In addition, the result in the data set with RAW264.7 [4], in the data set with RAW264.7 [6], with RAW264.7 [7], with RAW264.7 [8], in the data set on RAW264.7 [13] and with RAW264.7 [14] was Active. Moreover, the result in the data set on RAW264.7 [15], with RAW264.7 [16] and in the data set with RAW264.7 [17] was Active. Besides, the result in the data set with RAW264.7 [9], in the data set with RAW264.7 [10], in the data set with RAW264.7 [11] and in the data set with RAW264.7 [12] was inactive.

Source of the values: ChEMBL document CHEMBL1156919, “Synthesis and induction of apoptosis signaling pathway of ent-kaurane derivatives” (Bioorg Med Chem, 2010).
